# PAFAH2 FP inh – PAFAH2 enzyme inhibitors, primary screen, biochemical, fluorescence polarization, human | recombinant PAFAH2, FP-rhodamine activity probe | inhibition, % at 3.39 µM | actives 0.99% (n = 340,000) | AID 492956, 2010;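 active means inhibition above the mean over all tested compounds plus 3 SD, cut at about 30% in these data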;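 further: inhibitors block probe labeling of enzyme so polarization drops; 0% = enzyme with DMSO and 100% = wells lacking PAFAH2 protein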
# PAFAH1B3 FP inh – PAFAH1B3 enzyme inhibitors, primary screen, biochemical, fluorescence polarization, human. Platelet-activating factor acetylhydrolase IB subunit alpha1 (Homo sapiens), Q15102. inhibition, % at 3.39 µM. actives 0.28% (n = 340,000). recombinant PAFAH1B3, FP-rhodamine probe;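 active means inhibition above the screen-wide average of all tested compounds plus 3 SD, cut at about 25% in these data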;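 further: 0% = enzyme with DMSO only and 100% = wells lacking PAFAH1B3 protein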
# Target sequence (Q15102 whole entry, looked up): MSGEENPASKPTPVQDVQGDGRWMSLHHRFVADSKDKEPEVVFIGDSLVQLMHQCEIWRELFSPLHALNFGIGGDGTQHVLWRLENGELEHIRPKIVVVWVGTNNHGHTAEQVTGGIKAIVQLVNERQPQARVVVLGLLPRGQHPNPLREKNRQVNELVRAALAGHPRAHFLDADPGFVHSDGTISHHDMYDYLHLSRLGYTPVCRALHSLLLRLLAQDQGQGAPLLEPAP
# ARFGAP1 inhibitor – inhibitors of rat ARFGAP1 GAP activity, primary screen, biochemical, fluorescence polarization, GDP tracer; actives 0.26% (n = 360,000); Arfgap1-stimulated ARF1 GTP hydrolysis, GDP FP detection; inhibition, % at 16.5 µM;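 active means inhibition above a per-plate limit, mean inhibition of low control wells plus 3 SD, cut at about 25% in these data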;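 further: 0% = DMSO wells with enzyme and 100% = wells lacking Arfgap1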
# Target sequence (Q62848 1-136 limits assumed): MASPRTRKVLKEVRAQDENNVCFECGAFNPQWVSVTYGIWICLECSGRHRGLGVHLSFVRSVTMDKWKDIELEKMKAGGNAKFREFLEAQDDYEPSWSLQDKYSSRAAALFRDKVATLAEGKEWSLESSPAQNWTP
#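 System: truncated rat Arfgap1 GAP domain / Benchmarks: high control wells lacking Arfgap1, low control full reaction with DMSO / Times: compound-enzyme preincubation 20 min, reaction 120 min, detection 60 min, 25 °C / Repeats: one replicate per compound / Also added: human ARF1(Δ1-17)-GTP substrate / Measured by: Tracer-displacement fluorescence polarization with EDTA stop, 620/688 nm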
# PAFAH1B2 FP inh – PAFAH1B2 enzyme inhibitors, primary screen, biochemical, fluorescence polarization, human | inhibition, % at 3.39 µM | actives 1.2% (n = 340,000) | recombinant PAFAH1B2, FP-rhodamine activity probe | Platelet-activating factor acetylhydrolase IB subunit alpha2 (Homo sapiens), P68402 | AID 492953, 2010;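 active means inhibition above the mean of all tested compounds plus 3 SD, cut at about 24% in these data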;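 further: 0% = enzyme with DMSO and 100% = wells lacking PAFAH1B2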
# Target sequence (P68402 whole entry, looked up): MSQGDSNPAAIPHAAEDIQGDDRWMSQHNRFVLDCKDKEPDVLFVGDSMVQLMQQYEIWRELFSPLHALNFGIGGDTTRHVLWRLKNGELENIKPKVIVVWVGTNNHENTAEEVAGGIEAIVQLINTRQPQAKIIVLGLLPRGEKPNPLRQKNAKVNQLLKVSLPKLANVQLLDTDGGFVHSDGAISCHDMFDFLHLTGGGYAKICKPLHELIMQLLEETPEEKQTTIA
# pPAFAH FP inh – pPAFAH enzyme inhibitors, primary screen, biochemical, fluorescence polarization, human; Platelet-activating factor acetylhydrolase (Homo sapiens), Q13093; recombinant pPAFAH, FP-rhodamine probe fluorescence polarization; inhibition, % at 3.39 µM; actives 1.5% (n = 330,000); AID 463082, 2010;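 active means inhibition above the mean inhibition across the screen plus 3 SD, cut at about 25% in these data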;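 further: inhibitors block binding of the rhodamine activity-based probe so polarization drops; 0% = enzyme with DMSO and 100% = wells lacking pPAFAH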
# ASAP1 inh – inhibitors of human ASAP1 ArfGAP activity, primary screen, biochemical, fluorescence polarization; ASAP1-stimulated ARF1 GTP hydrolysis, GDP FP detection; inhibition, % at 16.5 µM; actives 0.19% (n = 360,000); in the data active means inhibition above about 25%;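 further: 0% = vehicle with enzyme and substrate and 100% = no enzyme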
# Starred values were filed as active, the others as inactive; x = no result given. Sampled rows, rich in hits. Any-hit rate of the full collection: about 2.8%.
SMILES,PAFAH2 FP inh,PAFAH1B3 FP inh,ARFGAP1 inhibitor,PAFAH1B2 FP inh,pPAFAH FP inh,ASAP1 inh
O=C(CCNS(=O)(=O)c1ccccc1C(F)(F)F)NNC(=O)C1COc2ccccc2O1 (stereo unspecified),8,-2,-3,8,4,-5
Cc1nnc2n(-c3ccccc3)c(=O)c3c4c(sc3n12)CC(C)CC4 (stereo unspecified),4,12,-6,5,2,1
Nc1nc(C2CCCCC2)cs1,-1,7,-11,58*,-1,-3
O=C(O)CC/C(=C/c1cccc(NC(=O)c2ccccc2Cl)c1)c1nc2ccccc2s1,-1,2,2,-1,x,8
COc1ccc(N=Cc2cc(Cc3ccccc3Cl)cc([N+](=O)[O-])c2O)cc1OC,15,6,x,8,16,x
O=C(O)c1[nH]c2ccc(Cl)cc2c1CC(=O)N1CCN(c2ccccc2)CC1,7,6,-2,25*,5,-6
COc1ccc(NCC(O)COc2ccc(C(C)(C)C)cc2)cc1 (stereo unspecified),0,8,8,27*,12,5
CCOc1ccc(Br)cc1C1=NN(C(C)=O)C(c2ccc([N+](=O)[O-])s2)O1 (stereo unspecified),39*,17,-8,10,x,-2
NNC(=O)c1oc2nc(-c3cccs3)cc(-c3ccco3)c2c1N,15,6,18,11,32*,1
CC(C)(C)C(=O)NC(=S)Nc1cc(C(F)(F)F)ccc1N1CCOCC1,4,13,6,7,33*,-2
CCCNC(=O)c1ccc2c(=O)c(O)c(-c3cccc(Br)c3)[nH]c2c1,-20,17,-1,19,28*,1
C=CCN=c1scc(C)n1/N=C/c1ccc(O)c(O)c1,10,12,8,6,34*,1
CCCCc1ccc(NC(=O)CN2C(=O)C3CCCCC3C2=O)cc1 (stereo unspecified),1,11,12,8,13,3
COc1ccccc1/C=C/C=N/n1c(-c2ccco2)n[nH]c1=S,11,5,1,2,17,-1
O=C(O)c1cccc(S(=O)(=O)Nc2ccc3[nH]c(=O)[nH]c3c2)c1,-1,8,-1,4,6,-5
COc1ccc(OC)c(Nc2nc(-c3sc(C)nc3C)cs2)c1,7,5,0,2,33*,14
N#CCCN(Cc1ccccc1)C(CCc1ccccc1)C(=O)NC1CCCCC1 (stereo unspecified),x,x,9,x,x,12
Cc1ccc2c(c1C)NC(C(=O)O)C1CC=CC21 (stereo unspecified),44*,12,x,9,65*,x
COc1ccc([C@H]2C[C@H](O)[C@@H](n3cc(C4CC4)nn3)CN2C(=O)C2CCCCC2)cc1,x,x,4,x,x,-7
CC(=O)Nc1cc2c3ccccc3n(C)c2cc1[N+](=O)[O-],0,2,10,3,x,17
COc1ccc(C(=O)OCC(=O)NC23CC4CC(CC(C4)C2)C3)c(O)c1,x,x,-1,x,x,7
Cc1ccc(NCC(=O)N/N=C/c2ccncc2)cc1,2,-3,3,3,4,9
O=C(COC(=O)Cc1n[nH]c(=O)c2ccccc12)NNC(=O)c1ccc(Cl)cc1,5,10,-2,5,7,-5
S=c1[nH]nc(-c2cc(-c3ccccc3)n[nH]2)n1/N=C/c1c(Cl)cccc1Cl,24,4,-5,0,17,-2
CC1CCCC(NC(=O)COC(=O)Cc2ccc(Cl)cc2)C1C (stereo unspecified),16,15,-5,20,28*,-9
SMILES,PAFAH2 FP inh,PAFAH1B3 FP inh,ARFGAP1 inhibitor,PAFAH1B2 FP inh,pPAFAH FP inh,ASAP1 inh
O=C(COC(=O)c1ccc(S(=O)(=O)C(F)F)cc1)NC(=O)NC1CCCCC1,1,4,-4,-5,12,-2
Cc1ccc(C2=CC(=O)CC(C)(C)C2=O)cc1,x,x,-6,x,x,2
Cc1ccccc1NC(=O)c1ccccn1,-9,6,6,1,27*,6
Cc1ccc(/C=C2/SC(=O)NC2=S)o1,60*,45*,x,26*,x,x
O=C(O)COc1ccccc1/C=C1\SC(=S)N(NC(=O)c2ccccc2O)C1=O,26,-13,0,-1,10,5
O=S(=O)(c1ccc(Cl)cc1)c1cc(O)ccc1O,3,6,4,26*,6,11
CCOC(=O)NC(=O)CSc1nc(-c2ccc(C)c(C)c2)cn1-c1ccccc1,3,0,-16,3,32*,-7
c1ccc(Nc2ccccc2)cc1,1,1,5,-1,0,-9
CC(CC(=O)NCCc1ccc(Cl)cc1)S(=O)(=O)c1ccc2c(c1)NC(=O)CO2 (stereo unspecified),4,3,-11,30*,4,-5
CCc1ccc(C(=O)NNC(=O)CN2C(=O)NC3(CCCC3)C2=O)cc1,3,3,-7,8,5,-5
CCCNC(=O)c1ccc2c(=O)c(O)c(-c3ccc(F)cc3)[nH]c2c1,11,25,x,14,13,x
CC(O)c1nc2ccccc2n1CCCc1ccccc1 (stereo unspecified),1,-8,-7,0,34*,-8
Cc1cccc(/C=C2/Sc3ccc(C(=O)NCCCN4CCOCC4)cc3NC2=O)c1,-14,-5,11,8,26*,6
CC1=CN2C(=N)/C(=C/c3ccco3)C(=O)N=C2S1,-7,-2,-5,2,-6,1
COc1ccc(C(=O)N/C(=C\c2cn(C)c3ccccc23)C(=O)N2CCOCC2)cc1,-3,7,-5,2,-5,-18
COc1ccc(/C=N/NC(=O)c2cc(C34CC5CC(CC(C5)C3)C4)[nH]n2)cc1O,6,-1,12,29*,13,-5
